Measurements taken from ChEMBL document CHEMBL1132160, “Structure-antiviral activity relationship in the series of pyrimidine and purine N-[2-(2-phosphonomethoxy)ethyl] nucleotide analogues. 1. Derivatives substituted at the carbon atoms of the base” (J Med Chem, 1999).
≈ marks a conversion by molar mass, not a printed value.

What was measured:
[1] = Inhibitory activity against murine sarcoma virus induced transformation of murine C3H/3T3 embryo fibroblasts; format: functional, Mus musculus
Method in brief: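 Murine C3H/3T3 embryo fibroblasts were seeded at 5 × 10⁵ cells/mL. After 24 h they were infected with 80 focus-forming units of MSV for 90–120 min at 37 °C. The medium was then replaced with fresh medium containing various compound concentrations, and transformation was examined microscopically after 6 days.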

[2] = tested on: Human immunodeficiency virus 1; experiment: Inhibition of human immunodeficiency virus type 1 (HIV-1) induced cytopathogenicity in CEM cells; format: functional, organism-based; details: Human immunodeficiency virus 1, CCRF-CEM
Method in brief: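 CEM cells (~3 × 10⁵ cells/mL) were infected with 100 CCID50 of HIV-1 (IIIB)/mL and plated with dilutions of compound. After 4 days at 37 °C, giant cell formation was assessed microscopically.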

[3] = tested on: Human immunodeficiency virus 2; experiment: Inhibition of human immunodeficiency virus type 2 (HIV-2) induced cytopathogenicity in CEM cells; format: functional, organism-based; details: Human immunodeficiency virus 2, CCRF-CEM
Human alphaherpesvirus 1 [4] = experiment: Inhibition of herpes simplex virus type 1 (HSV-1) F strain; format: functional, organism-based
Method in brief: (§1)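 Confluent E6SM cell cultures were inoculated with 100 CCID50 of virus and allowed 1 h for adsorption. Residual virus was then removed, and the cells were incubated with test compound at 400, 200, 100, ... μg/mL. Viral cytopathicity was scored once it reached completion in untreated infected controls.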

Human alphaherpesvirus 1 [5] = experiment: Inhibitory activity against herpes simplex virus type 1 (HSV-1) KOS strain; format: functional, organism-based; method in brief: as §1
Human alphaherpesvirus 1 [6] = experiment: Inhibitory activity against herpes simplex virus type 1 (HSV-1) McIntyre strain; format: functional, organism-based; method in brief: as §1
[7] = Inhibitory activity against herpes simplex virus type 2 (HSV-2) 196 strain; format: functional; method in brief: as §1
Human alphaherpesvirus 2 [8] = experiment: Inhibitory activity against herpes simplex virus type 2 (HSV-2) Lyons strain; format: functional, organism-based; method in brief: as §1
Vaccinia virus [9] = experiment: Inhibitory activity against vaccinia virus (VV); format: functional, organism-based; details: Orthopoxvirus vaccinia
Method in brief: (§2)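 Confluent E6SM cell cultures were inoculated with 100 CCID50 of virus and left for 1 h adsorption, then residual virus was removed. Cultures were incubated with test compound at serial concentrations (400, 200, 100, ... μg/mL). Virus-induced cytopathicity was scored once it reached completion in untreated infected control cultures.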

Cytomegalovirus [10] = experiment: Inhibitory activity against cytomegalovirus (CMV) AD 169 strain; format: functional, organism-based; details: Human betaherpesvirus 5
Method in brief: (§3)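 HEL cell cultures, grown to confluence, received 100 CCID50 of virus. After 1 h adsorption, the inoculum was removed and the cultures were incubated with serial concentrations of compound (400, 200, 100, ... μg/mL).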

Cytomegalovirus [11] = experiment: Inhibitory activity against cytomegalovirus (CMV) Davis strain; format: functional, organism-based; details: Human betaherpesvirus 5; method in brief: as §3
HEL = experiment: Compound was evaluated for inhibitory activity against varicella zoster virus thymidine kinase (VZV TK-) 07/1 strain; NA=not active; format: functional, cell-based, Homo sapiens
Human alphaherpesvirus 2 [12] = experiment: Inhibitory activity against herpes simplex virus type 2 (HSV-2) G strain; format: functional, organism-based; method in brief: as §1
[13] = tested on: Human immunodeficiency virus 1; experiment: Inhibitory activity of compound against human immunodeficiency virus type 1 (HIV-1) induced cytopathogenicity in MT-4 cells; format: functional, organism-based; details: Human immunodeficiency virus 1, MT4
Method in brief: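 Human MT-4 cells (~4 × 10⁵ cells/mL) were infected with 100 CCID50 of HIV-1 (IIIB)/mL and seeded into wells containing compound dilutions. After 5 days at 37 °C, viable cells were counted by trypan blue exclusion in a blood cell counting chamber.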

Human alphaherpesvirus 1 [14] = experiment: Inhibitory activity against herpes simplex virus type 1 (HSV-1) F strain; format: functional, organism-based; method in brief: as §1
Human alphaherpesvirus 1 [15] = experiment: Inhibitory activity against herpes simplex virus type 1 (HSV-1) KOS strain.; format: functional, organism-based; method in brief: as §1
Human alphaherpesvirus 1 [16] = experiment: Iactivity against herpes simplex virus type 1 (HSV-1) McIntyre strain.; format: functional, organism-based; method in brief: as §1
Human alphaherpesvirus 2 [17] = experiment: Inhibitory activity against herpes simplex virus type 2 (HSV-2) 196 strain.; format: functional, organism-based; method in brief: as §1
Human alphaherpesvirus 2 [18] = experiment: Inhibitory activity against herpes simplex virus type 2 (HSV-2) G strain.; format: functional, organism-based; method in brief: as §1
E6SM = experiment: Inhibitory activity against herpes simplex virus type 2 (HSV-2) Lyons strain.; format: functional, cell-based, Homo sapiens; method in brief: as §1
[19] = tested on: Human immunodeficiency virus 2; experiment: Inhibitory activity against human immunodeficiency virus type 2 (HIV-2) induced cytopathogenicity in MT-4 cells; format: functional, organism-based; details: Human immunodeficiency virus 2, MT4
Human alphaherpesvirus 1 [20] = experiment: Inhibitory activity against herpes simplex virus type 1 thymidine kinase (HSV-1 TK-) VMW 1837 strain.
Vaccinia virus [21] = experiment: Inhibitory activity against vaccinia virus (VV).; format: functional, organism-based, Orthopoxvirus vaccinia; method in brief: as §2

SMILES | EC50 [1] [µg/mL] | EC50 (Human alphaherpesvirus 1 [4]) [µg/mL] | EC50 (Human alphaherpesvirus 1 [5]) [µg/mL] | EC50 (Human alphaherpesvirus 1 [6]) [µg/mL] | EC50 [7] [µg/mL] | EC50 (Human alphaherpesvirus 2 [8]) [µg/mL] | EC50 (Vaccinia virus [9]) [µg/mL] | EC50 (Cytomegalovirus [10]) [µg/mL] | EC50 (Cytomegalovirus [11]) [µg/mL] | EC50 (Human alphaherpesvirus 2 [12]) [µg/mL] | EC50 [13] [µg/mL] | EC50 (Human alphaherpesvirus 1 [14]) | EC50 (Human alphaherpesvirus 1 [15]) | EC50 (Human alphaherpesvirus 1 [16]) | EC50 (Human alphaherpesvirus 2 [17]) | EC50 (Human alphaherpesvirus 2 [18]) | EC50 (E6SM) | EC50 [19] [µg/mL] | EC50 (Human alphaherpesvirus 1 [20]) | other results
CC(C)OP(=O)(COCCn1cnc2nc(N)nc(O)c21)OC(C)C | > 200 | > 200 | > 200 | > 200 | > 200 | > 200 | > 200 | > 50 | > 50 | > 200 |  |  |  |  |  |  |  |  |  | EC50 [2]: > 100 µg/mL; EC50 [3]: > 100 µg/mL; EC50 (HEL): Not Active
CC(C)OP(=O)(COCCn1cnc2c(N)nc(N)nc21)OC(C)C |  | 240 (≈ 645 µM) | 240 (≈ 645 µM) | 89 (≈ 239 µM) | 240 (≈ 645 µM) | 240 (≈ 645 µM) |  | 2 (≈ 5.37 µM) | 2 (≈ 5.37 µM) | > 400 | > 100 |  |  |  |  |  |  |  |  | EC50 [2]: > 100 µg/mL
Nc1nc(N)c2ncn(CCOCP(=O)(O)O)c2n1 [PMEDAP] | 0.6 (≈ 2.08 µM) | 2 (≈ 6.94 µM) | 2 (≈ 6.94 µM) | 2 (≈ 6.94 µM) | 0.07 (≈ 0.243 µM) | 0.07 (≈ 0.243 µM) | 20 (≈ 69.4 µM) | 10 (≈ 34.7 µM) | 10 (≈ 34.7 µM) | 0.2 (≈ 0.694 µM) | 2.67 (≈ 9.26 µM) |  |  |  |  |  |  |  |  | 
Nc1cnn(CCOCP(=O)(O)O)c(=O)n1 | > 100 |  |  |  |  |  |  | > 100 | > 100 |  | > 100 | Not Active | Not Active | Not Active | Not Active | Not Active | Not Active | > 100 | Not Active | 
Nc1ccn(CCOCP(=O)(O)O)c(=O)c1 | > 100 |  |  |  |  |  | > 40 | 100 (≈ 403 µM) | > 100 |  | > 100 | Not Active | Not Active | Not Active | Not Active | Not Active | Not Active | > 100 | Not Active | 
Nc1nc(=O)ccn1CCOCP(=O)(O)O | > 100 |  | > 400 |  |  |  |  | > 100 | > 100 |  | > 100 | Not Active |  | Not Active | Not Active | Not Active | Not Active | > 100 | Not Active | 
CC(C)OP(=O)(COCCn1cnc2c(N)nc(Cl)nc21)OC(C)C | > 100 |  |  |  |  |  |  | 0.65 (≈ 1.66 µM) | 0.7 (≈ 1.79 µM) |  | > 20 | Not Active | Not Active | Not Active | Not Active | Not Active | Not Active |  | Not Active | EC50 (Vaccinia virus [21]): Not Active; EC50 (HEL): Not Active
CCOP(=O)(O)COCCn1cnc2c(O)nc(N)nc21 | 0.24 (≈ 0.757 µM) | 2 (≈ 6.3 µM) | 2 (≈ 6.3 µM) | 2 (≈ 6.3 µM) | 2 (≈ 6.3 µM) | 2 (≈ 6.3 µM) | 20 (≈ 63 µM) | 0.15 (≈ 0.473 µM) | 0.15 (≈ 0.473 µM) | 0.7 (≈ 2.21 µM) | 2.6 (≈ 8.2 µM) |  |  |  |  |  |  |  |  | 
CC(C)OP(=O)(COCCn1cnc2c(Cl)nc(N)nc21)OC(C)C | > 100 |  |  |  |  |  |  | 40 (≈ 102 µM) | 10 (≈ 25.5 µM) |  | > 100 | Not Active | Not Active | Not Active | Not Active | Not Active | Not Active | > 100 | Not Active | EC50 (Vaccinia virus [21]): Not Active
Nc1cc2c(ncn2CCOCP(=O)(O)O)c(O)n1 | 2.9 (≈ 10.1 µM) | 7 (≈ 24.3 µM) | 4.5 (≈ 15.6 µM) | 4 (≈ 13.9 µM) | 7 (≈ 24.3 µM) | 7 (≈ 24.3 µM) | 150 (≈ 520 µM) | 2 (≈ 6.94 µM) | 1.5 (≈ 5.2 µM) | 12 (≈ 41.6 µM) | > 20 |  |  |  |  |  |  | > 20 |  | 
